Source: ChEMBL document CHEMBL3286357, “Design, synthesis and pharmacological evaluation of novel substituted quinoline-2-carboxamide derivatives as human dihydroorotate dehydrogenase (hDHODH) inhibitors and anticancer agents” (Eur J Med Chem, 2014)

Experiments:
A-375 [1] = assay: Antiproliferative activity against human A375 cells at 100 ug/ml for 24 hrs by MTT assay; assay type: functional; conditions: A-375, 24 h
Outline: (§1)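 HEP-3B or A-375 cells were grown in DMEM with 10% FBS, 5% HBSS, penicillin, streptomycin and amphotericin B at 37 C and 5% CO2. Cells were seeded at 2 × 10^4 per well and preincubated for 24 h. They were then exposed to ten 1:3 serial dilutions from a top concentration of 100, made from 2% DMSO stocks. MTT was added for 3 h, formazan was dissolved in DMSO, and A550 was read. Wells were run in triplicate across three independent experiments. IC50 came from dose-response curves.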

[2] = Antiproliferative activity against human Hep3B cells at 0.02 ug/ml for 24 hrs by MTT assay; assay type: functional, Hep 3B2; outline: as §1
A-375 [3] = assay: Antiproliferative activity against human A375 cells at 0.01 ug/ml for 24 hrs by MTT assay; assay type: functional; conditions: A-375, 24 h; outline: as §1
[4] = Antiproliferative activity against human Hep3B cells at 3.7 ug/ml for 24 hrs by MTT assay; assay type: functional, Hep 3B2; outline: as §1
A-375 (human melanoma) = assay: Antiproliferative activity against human A375 cells for 24 hrs by MTT assay; conditions: A-375, 24 h
[5] = biological target: Dihydroorotate dehydrogenase (quinone), mitochondrial (Homo sapiens, UniProt Q02127); assay: Inhibition of recombinant human DHODH activity after 20 mins by DCIP dye based colorimetric analysis in presence of 1 mM L-dihydroorotate and 0.1 mM CqD
Chain of Dihydroorotate dehydrogenase (quinone), mitochondrial (Q02127 whole entry): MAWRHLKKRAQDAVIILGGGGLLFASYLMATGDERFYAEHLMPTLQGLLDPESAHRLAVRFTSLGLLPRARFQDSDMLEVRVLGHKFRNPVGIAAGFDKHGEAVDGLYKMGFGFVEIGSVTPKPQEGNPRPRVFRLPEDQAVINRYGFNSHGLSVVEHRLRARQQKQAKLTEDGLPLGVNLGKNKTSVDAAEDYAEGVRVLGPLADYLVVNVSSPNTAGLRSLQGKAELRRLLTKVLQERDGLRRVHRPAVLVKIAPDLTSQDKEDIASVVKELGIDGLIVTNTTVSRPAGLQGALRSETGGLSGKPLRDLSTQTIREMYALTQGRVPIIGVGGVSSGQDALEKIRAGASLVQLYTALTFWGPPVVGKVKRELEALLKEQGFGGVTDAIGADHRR

A-375 [6] = assay: Antiproliferative activity against human A375 cells at 0.41 ug/ml for 24 hrs by MTT assay; assay type: functional; conditions: A-375, 24 h; outline: as §1
A-375 [7] = assay: Antiproliferative activity against human A375 cells at 11.11 ug/ml for 24 hrs by MTT assay; assay type: functional; conditions: A-375, 24 h; outline: as §1
[8] = Antiproliferative activity against human Hep3B cells at 1.23 ug/ml for 24 hrs by MTT assay; assay type: functional, Hep 3B2; outline: as §1
[9] = Antiproliferative activity against human Hep3B cells at 0.14 ug/ml for 24 hrs by MTT assay; assay type: functional, Hep 3B2; outline: as §1
HEP-3B (human hepatoma) = assay: Antiproliferative activity against human Hep3B cells for 24 hrs by MTT assay
[10] = Antiproliferative activity against human Hep3B cells at 0.41 ug/ml for 24 hrs by MTT assay; assay type: functional, Hep 3B2; outline: as §1
[11] = Antiproliferative activity against human Hep3B cells at 33.33 ug/ml for 24 hrs by MTT assay; assay type: functional, Hep 3B2; outline: as §1
[12] = Antiproliferative activity against human Hep3B cells at 0.05 ug/ml for 24 hrs by MTT assay; assay type: functional, Hep 3B2; outline: as §1
A-375 [13] = assay: Antiproliferative activity against human A375 cells at 33.33 ug/ml for 24 hrs by MTT assay; assay type: functional; conditions: A-375, 24 h; outline: as §1
A-375 [14] = assay: Antiproliferative activity against human A375 cells at 0.05 ug/ml for 24 hrs by MTT assay; assay type: functional; conditions: A-375, 24 h; outline: as §1
[15] = Antiproliferative activity against human Hep3B cells at 11.11 ug/ml for 24 hrs by MTT assay; assay type: functional, Hep 3B2; outline: as §1
[16] = Antiproliferative activity against human Hep3B cells at 0.01 ug/ml for 24 hrs by MTT assay; assay type: functional, Hep 3B2; outline: as §1
A-375 [17] = assay: Antiproliferative activity against human A375 cells at 0.14 ug/ml for 24 hrs by MTT assay; assay type: functional; conditions: A-375, 24 h; outline: as §1
[18] = Antiproliferative activity against human Hep3B cells at 100 ug/ml for 24 hrs by MTT assay; assay type: functional, Hep 3B2; outline: as §1
A-375 [19] = assay: Antiproliferative activity against human A375 cells at 3.7 ug/ml for 24 hrs by MTT assay; assay type: functional; conditions: A-375, 24 h; outline: as §1
A-375 [20] = assay: Antiproliferative activity against human A375 cells at 0.02 ug/ml for 24 hrs by MTT assay; assay type: functional; conditions: A-375, 24 h; outline: as §1
A-375 [21] = assay: Antiproliferative activity against human A375 cells at 1.23 ug/ml for 24 hrs by MTT assay; assay type: functional; conditions: A-375, 24 h; outline: as §1
[22] = Retention time of compound by HPLC analysis; assay type: physicochemical

| IC50 (A-375 (human melanoma)) [µM] | IC50 (HEP-3B (human hepatoma)) [µM] | Structure (SMILES) | inhibition at 100 µg/mL (A-375 [1]) [%] | inhibition at 0.02 µg/mL [2] [%] | inhibition at 0.01 µg/mL (A-375 [3]) [%] | inhibition at 3.7 µg/mL [4] [%] | inhibition at 0.41 µg/mL (A-375 [6]) [%] | inhibition at 11.11 µg/mL (A-375 [7]) [%] | inhibition at 1.23 µg/mL [8] [%] | inhibition at 0.14 µg/mL [9] [%] | inhibition at 0.41 µg/mL [10] [%] | inhibition at 33.33 µg/mL [11] [%] | inhibition at 0.05 µg/mL [12] [%] | inhibition at 33.33 µg/mL (A-375 [13]) [%] | inhibition at 0.05 µg/mL (A-375 [14]) [%] | inhibition at 11.11 µg/mL [15] [%] | inhibition at 0.01 µg/mL [16] [%] | inhibition at 0.14 µg/mL (A-375 [17]) [%] | inhibition at 100 µg/mL [18] [%] | inhibition at 3.7 µg/mL (A-375 [19]) [%] | further results |
| --- | --- | --- | --- | --- | --- | --- | --- | --- | --- | --- | --- | --- | --- | --- | --- | --- | --- | --- | --- | --- | --- |
| 18.1 | 50.6 | COc1ccc2nc(C(=O)Nc3ccc(-c4ccccc4)cc3)c(C)c(O)c2c1 | 66.9 | 0.96 | 0.13 | 23.5 | 7.62 | 36.2 | 14.2 | 3.52 | 7.58 | 48.4 | 1.23 | 46.2 | 1.98 | 36.2 | 0.35 | 3.05 | 79.3 | 27.2 | IC50 [5]: 2.28 µM; inhibition at 0.02 µg/mL (A-375 [20]): 0.56%; inhibition at 1.23 µg/mL (A-375 [21]): 18.7%; Retention_time [22]: 6.4 min |
| 9.43 | > 100 | COc1ccc2nc(C(=O)Nc3ccc(-c4ccccc4)cc3)c(C)c(C(=O)O)c2c1 | 70.2 | 0.05 | 0.35 | 19.4 | 11.3 | 47.9 | 11.2 | 2.01 | 5.31 | 33.6 | 0.65 | 58.3 | 1.26 | 28.3 | -0.12 | 3.65 | 72.5 | 33.6 | IC50 [5]: 1.09 µM; inhibition at 0.02 µg/mL (A-375 [20]): 0.68%; inhibition at 1.23 µg/mL (A-375 [21]): 21.3%; Retention_time [22]: 7.4 min |
| 7.57 | 42.8 | Cc1c(C(=O)Nc2c(F)cc(-c3cccc(F)c3)cc2F)nc2ccc(C(F)(F)F)cc2c1C(=O)O | 61.3 | 1.15 | 0.12 | 21.3 | 7.82 | 45.4 | 17.2 | 2.13 | 6.42 | 43.3 | 1.68 | 51 | 1.04 | 31.2 | 0.2 | 2.56 | 72.3 | 27.8 | IC50 [5]: 3.44 µM; inhibition at 0.02 µg/mL (A-375 [20]): 0.37%; inhibition at 1.23 µg/mL (A-375 [21]): 18.3%; Retention_time [22]: 6.8 min |
| 29.9 | 12.6 | Cc1c(C(=O)Nc2c(F)cc(-c3cccc(F)c3)cc2F)nc2ccc(C(F)(F)F)cc2c1O | 95.2 | 0.06 | 0.16 | 31.2 | 16.5 | 46.3 | 15.3 | 2.65 | 9.38 | 45.2 | 1.35 | 61.3 | 3.47 | 36.2 | -0.33 | 9.37 | 68.4 | 34.3 | IC50 [5]: 6.09 µM; inhibition at 0.02 µg/mL (A-375 [20]): 1.28%; inhibition at 1.23 µg/mL (A-375 [21]): 21.2%; Retention_time [22]: 7 min |
| 5.03 | 6.98 | COc1ccc2nc(C(=O)Nc3c(F)cc(-c4cccc(F)c4)cc3F)c(C)c(O)c2c1 | 96.8 | 0.87 | 0.79 | 25.2 | 28.7 | 57.2 | 13.3 | 2.68 | 4.5 | 31.2 | 1.35 | 64.9 | 6.38 | 29.3 | 0.105 | 11.6 | 46.2 | 49.9 | IC50 [5]: 0.94 µM; inhibition at 0.02 µg/mL (A-375 [20]): 2.13%; inhibition at 1.23 µg/mL (A-375 [21]): 36.2%; Retention_time [22]: 7.1 min |
| 5.8 | 14.9 | CCOc1ccc2nc(C(=O)Nc3c(F)cc(-c4cccc(F)c4)cc3F)c(C)c(C(=O)O)c2c1 | 72.3 | 0.05 | 0.3 | 26.5 | 11.2 | 48.3 | 17.9 | 2.06 | 5.34 | 38.6 | 0.98 | 51.2 | 1.96 | 33.2 | -0.12 | 3.05 | 65.3 | 35.2 | IC50 [5]: 2.83 µM; inhibition at 0.02 µg/mL (A-375 [20]): 1.02%; inhibition at 1.23 µg/mL (A-375 [21]): 26.6%; Retention_time [22]: 6.8 min |
| 15.8 | 8.13 | CCc1ccc2nc(C(=O)Nc3c(F)cc(-c4cccc(F)c4)cc3F)c(C)c(O)c2c1 | 47.2 | 2.05 | -0.35 | 31.2 | 3.56 | 26.4 | 23.5 | 11.2 | 16.2 | 56.3 | 5.62 | 28.4 | 0.68 | 46.3 | 0.74 | 1.57 | 63.2 | 17.9 | IC50 [5]: 3.21 µM; inhibition at 0.02 µg/mL (A-375 [20]): -0.12%; inhibition at 1.23 µg/mL (A-375 [21]): 12.2%; Retention_time [22]: 6.3 min |
| 4.8 | 22 | Cc1c(C(=O)Nc2c(F)cc(-c3cccc(F)c3)cc2F)nc2ccc(OC(F)(F)F)cc2c1C(=O)O | 68.8 | 1.22 | -0.11 | 29.8 | 15.2 | 42.4 | 21.2 | 7.28 | 15.3 | 46.2 | 3.05 | 53.1 | 1.06 | 37.3 | 0.45 | 3.06 | 75.3 | 37.9 | IC50 [5]: 1.5 µM; inhibition at 0.02 µg/mL (A-375 [20]): 0.95%; inhibition at 1.23 µg/mL (A-375 [21]): 24.4%; Retention_time [22]: 6.9 min |
| 16.9 | 57.8 | CCc1ccc2nc(C(=O)Nc3c(F)cc(-c4cccc(F)c4)cc3F)c(C)c(C(=O)O)c2c1 | 71.3 | -0.05 | -0.45 | 15.2 | 6.12 | 38.9 | 4.52 | 0.68 | 1.68 | 36.2 | 0 | 47.1 | 0.95 | 27.2 | -0.25 | 2.45 | 64.3 | 26.7 | inhibition at 0.02 µg/mL (A-375 [20]): -0.12%; inhibition at 1.23 µg/mL (A-375 [21]): 17.7%; Retention_time [22]: 6.8 min |
